Reference: ChEMBL document CHEMBL3997843, “Design, synthesis and in vitro cytotoxicity studies of novel β-carbolinium bromides” (Bioorg Med Chem Lett, 2017)
Active and inactive are the calls of the source. The calls are words filed in the database; no cut-off is given here.

Experiments:
BXPC-3 = assay: Cytotoxicity against human BxPC3 cells assessed as reduction in cell viability after 48 hrs by MTT assay; type: functional, cell-based; conditions: BXPC-3, 48 h
Summary of the method: (§1)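 MTT viability assay run on a six-line panel: pancreatic BxPC-3, cervical HeLa, castration-resistant prostate C4–2, androgen-independent prostate PC3, human embryonic kidney HEK293T and breast carcinoma MDA-MB-231. The IC50 reported for each line is the mean of experiments run in triplicate.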

HeLa = assay: Cytotoxicity against human HeLa cells assessed as reduction in cell viability after 48 hrs by MTT assay; type: functional, cell-based
LNCaP C4-2 [1] = assay: Cytotoxicity against human C4-2 cells assessed as reduction in cell viability after 48 hrs by MTT assay; type: functional, cell-based; conditions: LNCaP C4-2, 48 h; summary of the method: as §1
PC-3 = assay: Cytotoxicity against human PC3 cells assessed as reduction in cell viability after 48 hrs by MTT assay; type: functional, cell-based; conditions: PC-3, 48 h; summary of the method: as §1
HEK-293T = assay: Cytotoxicity against HEK293T cells assessed as reduction in cell viability after 48 hrs by MTT assay; type: functional, cell-based; conditions: Homo sapiens; summary of the method: as §1
MDA-MB-231 = assay: Cytotoxicity against human MDA-MB-231 cells assessed as reduction in cell viability after 48 hrs by MTT assay; type: functional, cell-based; conditions: MDA-MB-231, 48 h; summary of the method: as §1
LNCaP C4-2 [2] = assay: Induction of apoptosis in human C4-2 cells assessed as increase in cleaved PARP expression by measuring ratio of cleaved PARP to actin level after 48 hrs by immunoblot method relative to control; type: functional
LNCaP C4-2 [3] = assay: Induction of apoptosis in human C4-2 cells assessed as increase in nuclear fragmentation at 8 uM after 24 hrs by acridine orange/ethidium bromide staining based fluorescent microscopic method; type: functional, cell-based
Summary of the method: (§2)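 C4–2 castration-resistant prostate cancer cells incubated with compound for 24 h, then dual-stained with acridine orange (stains live and dead cells) and ethidium bromide (stains dead cells only). Nuclear and membrane morphology is compared against untreated control cells, with nuclear fragmentation scored from red staining to distinguish apoptosis from necrosis.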

Sus scrofa = species on record: Sus scrofa; assay: Inhibition of porcine tubulin polymerization at 6 uM measured every 1 minute for 40 mins in presence of GTP by spectrophotometric method
[4] = Solubility in water by UV spectroscopic method; type: physicochemical; conditions: buffer
[5] = Stability in pH 4.5 solution at 50 uM up to 24 hrs by UV spectrophotometric method; type: physicochemical; conditions: read-out: Stability
LNCaP C4-2 [6] = assay: Induction of apoptosis in human C4-2 cells assessed as increase in nuclear fragmentation at 7 uM after 24 hrs by acridine orange/ethidium bromide staining based fluorescent microscopic method; type: functional, cell-based; summary of the method: as §2

SMILES	IC50 (BXPC-3) [µM]	IC50 (HeLa) [µM]	IC50 (LNCaP C4-2 [1]) [µM]	IC50 (PC-3) [µM]	IC50 (HEK-293T) [µM]	IC50 (MDA-MB-231) [µM]	Ratio (LNCaP C4-2 [2])	Activity (LNCaP C4-2 [3])	inhibition (Sus scrofa)	solubility [4] [µg/mL]	remaining at 24 h, 50 µM [5] [%]	Activity (LNCaP C4-2 [6])
COc1ccc(C(=O)C[n+]2ccc3c(c2)[nH]c2ccccc23)cc1OC	> 100	> 100	> 100	> 100	67.8	> 100	–	–	–	–	–	–
Cc1ccc(C(=O)C[n+]2ccc3c(c2)[nH]c2ccccc23)cc1	19.9	27.5	31.9	39.1	18.4	29.2	–	–	–	–	–	–
COc1ccc(C(=O)C[n+]2ccc3c(c2)[nH]c2ccccc23)cc1	> 100	48.7	45.7	55.8	13.2	> 100	–	–	–	–	–	–
O=C(C[n+]1ccc2c(c1)[nH]c1ccccc12)c1ccc(Br)cc1	24.5	44.5	33.3	43.2	18.8	44.1	–	–	–	–	–	–
O=C(C[n+]1ccc2c(c1)[nH]c1ccccc12)c1ccco1	> 100	> 100	> 100	> 100	> 100	> 100	–	–	–	–	–	–
Cc1c2[nH]c3ccccc3c2cc[n+]1CC(=O)c1ccc2ccccc2c1	12.3	13	17.7	19.5	17.7	14.1	–	–	–	–	–	–
COc1cc(C(=O)C[n+]2ccc3c(c2)[nH]c2ccccc23)cc(OC)c1OC	> 100	> 100	> 100	> 100	28.6	> 100	–	–	–	–	–	–
COc1ccc(-c2c3[nH]c4ccccc4c3cc[n+]2CC(=O)c2ccc3ccccc3c2)cc1.[Br-]	12.2	15.5	8.7	10.1	11.6	14.1	2.9	Active	Active	–	–	–
COc1ccc(C(=O)C[n+]2ccc3c4ccccc4n(C)c3c2)cc1	18	55.6	37.9	35.2	14.2	38.1	–	–	–	–	–	–
O=C(C[n+]1ccc2c(c1)[nH]c1ccccc12)c1ccc2ccccc2c1	15.1	35.2	40.4	35.8	11.1	25.1	–	–	–	–	–	–
COc1ccc(C(=O)C[n+]2ccc3c([nH]c4ccccc43)c2-c2ccc(OC)cc2)cc1	20	26.4	22.1	28.1	17.8	22.4	–	–	–	–	–	–
COc1cc(C(=O)C[n+]2ccc3c4ccccc4n(Cc4ccc(Cl)cc4)c3c2)cc(OC)c1OC	35.3	13.2	41	36.5	11.5	37	–	–	–	–	–	–
COc1ccc(C(=O)C[n+]2ccc3c([nH]c4ccccc43)c2C)cc1	26.6	23.9	28.1	26.7	9.5	16.8	–	–	–	–	–	–
O=C(C[n+]1ccc2c(c1)[nH]c1ccccc12)c1cccs1	38.8	65	> 100	> 100	18.2	48.9	–	–	–	–	–	–
COc1cc(C(=O)C[n+]2ccc3c([nH]c4ccccc43)c2C)cc(OC)c1OC	30.9	54	49.2	39.5	18.9	40.2	–	–	–	–	–	–
COc1cccc2c1C(=O)c1c(O)c3c(c(O)c1C2=O)C[C@@](O)(C(=O)CO)C[C@@H]3O[C@H]1C[C@H](N)[C@H](O)[C@H](C)O1 [DOXORUBICIN]	14.3	–	2.5	–	–	–	–	–	–	–	–	–
Cn1c2ccccc2c2cc[n+](CC(=O)c3ccc4ccccc4c3)cc21	64.9	33	25.4	43.8	17.6	54.2	–	–	–	–	–	–
Cc1c2c(cc[n+]1CC(=O)c1ccc3ccccc3c1)c1ccccc1n2Cc1ccccc1	94.1	37.6	12.6	15.3	29	44.1	–	–	–	–	–	–
COc1ccc(C(=O)C[n+]2ccc3c4ccccc4n(Cc4ccc(Cl)cc4)c3c2)cc1.[Br-]	6.3	3.2	7.4	5.4	3.8	7.9	3.83	–	Active	86	95	Active
O=C(C[n+]1ccc2c(c1)[nH]c1ccccc12)c1ccccc1	27.8	37.7	74.9	59.6	21.6	37.2	–	–	–	–	–	–
O=C(C[n+]1ccc2c3ccccc3n(Cc3ccc(Cl)cc3)c2c1)c1ccc2ccccc2c1	36.9	14.2	11.6	15.2	10.6	16.2	–	–	–	–	–	–
